Measurements reported in ChEMBL document CHEMBL2086331, “Novel triazolopyridylbenzamides as potent and selective p38α inhibitors” (Bioorg Med Chem Lett, 2012).

Tests used:
[1] = system: Blood; test: Inhibition of LPS-induced TNFalpha production in human whole blood; format: functional, tissue-based
[2] = Stability in rat hepatic microsomes assessed as compound turnover at 5 uM incubated for 30 mins in presence of NADPH; format: ADME; details: liver microsomes, read-out: Drug degradation
Method in brief: (§1)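 Rat or human hepatic microsomes (1 mg/mL) with NADPH, test compound 5 µM, 30 min at 37 °C; readout is % turnover of parent.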

[3] = Stability in human hepatic microsomes assessed as compound turnover at 5 uM incubated for 30 mins in presence of NADPH; format: ADME; details: liver microsomes, read-out: Drug degradation; method in brief: as §1
[4] = Passive permeability from basolateral to apical side in human Caco2 cells at 12.5 uM; format: ADME, cell-based; details: Caco-2, read-out: permeability
Method in brief: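 Caco-2 monolayer, test compound 12.5 µM; passive apparent permeability measured in both AB and BA directions, reported in 10^-6 cm/s.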

[5] = system: CHO; test: Cytotoxicity against CHO cells; format: cell-based; details: Cricetulus griseus
[6] = Protein binding in rat plasma; format: ADME, cell-free; details: read-out: PPB (converted)
[7] = Protein binding in human plasma; format: ADME, cell-free; details: read-out: PPB (converted)
[8] = Half life in Wistar rat at 1 mg/kg, iv; format: ADME, organism-based; design: dose 1 mg/kg, route intravenous; details: in vivo
Method in brief: (§2)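 Wistar rats, single dose either iv 1 mg/kg in 40% PEG + 0.4% HCl 1 N, or oral 10 mg/kg in 0.5% methylcellulose + 0.1% Tween 80; plasma PK parameters reported as mean values (n = 2).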

[9] = AUC in Wistar rat at 1 mg/kg, iv; format: ADME, organism-based; design: dose 1 mg/kg, route intravenous; details: plasma; method in brief: as §2
[10] = Clearance in Wistar rat at 1 mg/kg, iv; format: ADME, organism-based; design: dose 1 mg/kg, route intravenous; details: in vivo; method in brief: as §2
[11] = Volume of distribution at steady state in Wistar rat at 1 mg/kg, iv; format: ADME, organism-based; design: dose 1 mg/kg, route intravenous; details: in vivo, read-out: Vdss; method in brief: as §2
[12] = Cmax in Wistar rat at 10 mg/kg, po; format: ADME, organism-based; design: dose 10 mg/kg, route oral; details: in vivo; method in brief: as §2
[13] = AUC in Wistar rat at 10 mg/kg, po; format: ADME, organism-based; design: dose 10 mg/kg, route oral; details: plasma; method in brief: as §2
[14] = Oral bioavailability in Wistar rat at 10 mg/kg; format: ADME, organism-based; details: in vivo; method in brief: as §2
[15] = AUC in beagle dog at 1 mg/kg, iv; format: ADME, organism-based, Canis lupus familiaris; design: dose 1 mg/kg, route intravenous; details: plasma
Method in brief: (§3)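 Beagle dogs dosed 1 mg/kg iv or 1 mg/kg po; pharmacokinetic parameters reported as mean values of n = 2 animals.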

[16] = Clearance in beagle dog at 1 mg/kg, iv; format: ADME, organism-based, Canis lupus familiaris; design: dose 1 mg/kg, route intravenous; details: in vivo; method in brief: as §3
[17] = Volume of distribution at steady state in beagle dog at 1 mg/kg, iv; format: ADME, organism-based, Canis lupus familiaris; design: dose 1 mg/kg, route intravenous; details: in vivo, read-out: Vdss; method in brief: as §3
[18] = Half life in beagle dog at 1 mg/kg, iv; format: ADME, organism-based, Canis lupus familiaris; design: dose 1 mg/kg, route intravenous; details: in vivo; method in brief: as §3
[19] = system: CHO; test: Toxicity against CHO cells; format: cell-based, Cricetulus griseus; details: chinese hamster
[20] = molecular target: T1, Cytochrome P450 1A2 (Homo sapiens, UniProt P05177); test: Inhibition of CYP1A2 at < 25 uM; format: ADME
T1 sequence (P05177 whole entry): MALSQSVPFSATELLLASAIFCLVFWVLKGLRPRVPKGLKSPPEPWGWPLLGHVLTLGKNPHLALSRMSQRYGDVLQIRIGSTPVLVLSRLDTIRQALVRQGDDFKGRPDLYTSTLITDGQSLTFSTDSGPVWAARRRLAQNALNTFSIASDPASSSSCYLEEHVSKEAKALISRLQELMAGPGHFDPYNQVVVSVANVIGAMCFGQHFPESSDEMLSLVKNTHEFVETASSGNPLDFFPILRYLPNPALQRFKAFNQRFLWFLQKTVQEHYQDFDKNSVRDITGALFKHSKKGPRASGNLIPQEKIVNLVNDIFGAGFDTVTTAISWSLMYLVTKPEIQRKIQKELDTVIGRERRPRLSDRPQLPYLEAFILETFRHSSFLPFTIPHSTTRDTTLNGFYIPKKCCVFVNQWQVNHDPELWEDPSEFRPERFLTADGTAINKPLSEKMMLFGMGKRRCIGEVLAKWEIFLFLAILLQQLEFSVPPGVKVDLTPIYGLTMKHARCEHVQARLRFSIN

[21] = molecular target: Cytochrome P450 3A4 (Homo sapiens, UniProt P08684); test: Inhibition of CYP3A4 at < 25 uM; format: ADME
[22] = molecular target: Cytochrome P450 2C9 (Homo sapiens, UniProt P11712); test: Inhibition of CYP2C9 at < 25 uM; format: ADME
[23] = molecular target: Cytochrome P450 2C19 (Homo sapiens, UniProt P33261); test: Inhibition of CYP2C19 at < 25 uM; format: ADME
[24] = molecular target: Cytochrome P450 2D6 (Homo sapiens, UniProt P10635); test: Inhibition of CYP2D6 at < 25 uM; format: ADME
[25] = molecular target: RAF proto-oncogene serine/threonine-protein kinase (Homo sapiens, UniProt P04049); test: Inhibition of c-Raf at 10 uM
Method in brief: (§4)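 Upstate 55-kinase panel; single inhibitor concentration 10 µM, duplicate wells, ATP at the Km of each kinase.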

[26] = molecular target: Proto-oncogene tyrosine-protein kinase receptor Ret (Homo sapiens, UniProt P07949); test: Inhibition of RET at 10 uM; method in brief: as §4
[27] = in vitro; details: human, Caco-2

Sequence of Cytochrome P450 2C9 (P11712 whole entry): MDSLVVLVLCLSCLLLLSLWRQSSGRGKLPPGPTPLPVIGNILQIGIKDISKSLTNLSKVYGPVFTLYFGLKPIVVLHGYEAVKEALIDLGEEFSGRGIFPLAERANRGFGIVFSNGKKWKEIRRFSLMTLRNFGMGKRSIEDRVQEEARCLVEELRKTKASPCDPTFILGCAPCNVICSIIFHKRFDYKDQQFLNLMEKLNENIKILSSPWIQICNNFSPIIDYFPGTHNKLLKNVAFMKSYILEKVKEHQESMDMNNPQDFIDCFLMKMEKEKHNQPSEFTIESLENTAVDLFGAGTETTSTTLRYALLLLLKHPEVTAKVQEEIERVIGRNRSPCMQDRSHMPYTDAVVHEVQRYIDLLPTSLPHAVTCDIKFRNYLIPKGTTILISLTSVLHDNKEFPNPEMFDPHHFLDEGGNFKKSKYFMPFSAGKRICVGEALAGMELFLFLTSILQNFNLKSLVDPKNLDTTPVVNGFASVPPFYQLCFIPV
Sequence of RAF proto-oncogene serine/threonine-protein kinase (P04049 whole entry): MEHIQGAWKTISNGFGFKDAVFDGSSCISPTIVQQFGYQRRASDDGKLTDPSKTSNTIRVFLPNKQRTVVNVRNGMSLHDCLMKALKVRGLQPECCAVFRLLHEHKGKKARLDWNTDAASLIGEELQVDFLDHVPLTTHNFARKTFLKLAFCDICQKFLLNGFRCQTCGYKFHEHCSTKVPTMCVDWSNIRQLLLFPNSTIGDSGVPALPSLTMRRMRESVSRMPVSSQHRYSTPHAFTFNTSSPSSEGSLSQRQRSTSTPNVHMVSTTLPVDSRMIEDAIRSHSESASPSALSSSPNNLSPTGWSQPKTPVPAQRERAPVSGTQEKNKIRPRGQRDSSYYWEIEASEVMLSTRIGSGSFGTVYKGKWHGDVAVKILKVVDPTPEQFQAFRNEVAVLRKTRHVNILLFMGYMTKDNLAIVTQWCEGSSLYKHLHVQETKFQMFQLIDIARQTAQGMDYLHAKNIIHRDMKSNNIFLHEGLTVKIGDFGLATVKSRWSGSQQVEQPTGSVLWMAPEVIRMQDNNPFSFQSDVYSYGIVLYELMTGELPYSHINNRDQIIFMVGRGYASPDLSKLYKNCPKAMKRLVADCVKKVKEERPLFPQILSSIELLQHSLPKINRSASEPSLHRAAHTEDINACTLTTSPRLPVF
Sequence of Cytochrome P450 3A4 (P08684 whole entry): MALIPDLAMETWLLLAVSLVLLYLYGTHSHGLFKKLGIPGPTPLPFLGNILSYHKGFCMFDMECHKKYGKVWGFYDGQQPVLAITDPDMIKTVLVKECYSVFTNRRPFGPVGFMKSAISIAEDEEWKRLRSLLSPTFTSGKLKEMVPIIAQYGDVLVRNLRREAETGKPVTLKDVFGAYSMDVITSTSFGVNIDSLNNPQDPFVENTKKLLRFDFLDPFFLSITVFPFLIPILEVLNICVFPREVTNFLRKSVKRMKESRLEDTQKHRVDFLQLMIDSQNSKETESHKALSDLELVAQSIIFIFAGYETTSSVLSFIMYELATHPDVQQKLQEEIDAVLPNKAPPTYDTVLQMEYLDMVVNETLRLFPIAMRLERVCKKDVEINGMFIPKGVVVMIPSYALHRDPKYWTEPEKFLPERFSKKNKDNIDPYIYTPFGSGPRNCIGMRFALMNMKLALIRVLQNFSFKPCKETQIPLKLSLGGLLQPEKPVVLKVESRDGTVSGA
Sequence of Cytochrome P450 2C19 (P33261 whole entry): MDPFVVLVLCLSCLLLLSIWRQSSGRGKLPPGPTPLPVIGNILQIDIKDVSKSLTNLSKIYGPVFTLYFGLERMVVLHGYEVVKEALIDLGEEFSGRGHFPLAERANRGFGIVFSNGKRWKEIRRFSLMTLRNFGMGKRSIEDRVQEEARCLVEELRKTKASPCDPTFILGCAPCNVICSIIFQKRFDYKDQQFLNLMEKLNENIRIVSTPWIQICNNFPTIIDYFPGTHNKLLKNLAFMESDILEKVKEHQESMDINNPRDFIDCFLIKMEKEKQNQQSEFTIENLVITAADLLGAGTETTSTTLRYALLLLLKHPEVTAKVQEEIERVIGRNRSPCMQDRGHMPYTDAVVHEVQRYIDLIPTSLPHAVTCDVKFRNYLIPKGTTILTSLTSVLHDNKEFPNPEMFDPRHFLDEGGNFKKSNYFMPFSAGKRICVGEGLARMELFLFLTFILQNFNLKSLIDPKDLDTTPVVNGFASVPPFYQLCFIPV
Sequence of Proto-oncogene tyrosine-protein kinase receptor Ret (P07949 whole entry): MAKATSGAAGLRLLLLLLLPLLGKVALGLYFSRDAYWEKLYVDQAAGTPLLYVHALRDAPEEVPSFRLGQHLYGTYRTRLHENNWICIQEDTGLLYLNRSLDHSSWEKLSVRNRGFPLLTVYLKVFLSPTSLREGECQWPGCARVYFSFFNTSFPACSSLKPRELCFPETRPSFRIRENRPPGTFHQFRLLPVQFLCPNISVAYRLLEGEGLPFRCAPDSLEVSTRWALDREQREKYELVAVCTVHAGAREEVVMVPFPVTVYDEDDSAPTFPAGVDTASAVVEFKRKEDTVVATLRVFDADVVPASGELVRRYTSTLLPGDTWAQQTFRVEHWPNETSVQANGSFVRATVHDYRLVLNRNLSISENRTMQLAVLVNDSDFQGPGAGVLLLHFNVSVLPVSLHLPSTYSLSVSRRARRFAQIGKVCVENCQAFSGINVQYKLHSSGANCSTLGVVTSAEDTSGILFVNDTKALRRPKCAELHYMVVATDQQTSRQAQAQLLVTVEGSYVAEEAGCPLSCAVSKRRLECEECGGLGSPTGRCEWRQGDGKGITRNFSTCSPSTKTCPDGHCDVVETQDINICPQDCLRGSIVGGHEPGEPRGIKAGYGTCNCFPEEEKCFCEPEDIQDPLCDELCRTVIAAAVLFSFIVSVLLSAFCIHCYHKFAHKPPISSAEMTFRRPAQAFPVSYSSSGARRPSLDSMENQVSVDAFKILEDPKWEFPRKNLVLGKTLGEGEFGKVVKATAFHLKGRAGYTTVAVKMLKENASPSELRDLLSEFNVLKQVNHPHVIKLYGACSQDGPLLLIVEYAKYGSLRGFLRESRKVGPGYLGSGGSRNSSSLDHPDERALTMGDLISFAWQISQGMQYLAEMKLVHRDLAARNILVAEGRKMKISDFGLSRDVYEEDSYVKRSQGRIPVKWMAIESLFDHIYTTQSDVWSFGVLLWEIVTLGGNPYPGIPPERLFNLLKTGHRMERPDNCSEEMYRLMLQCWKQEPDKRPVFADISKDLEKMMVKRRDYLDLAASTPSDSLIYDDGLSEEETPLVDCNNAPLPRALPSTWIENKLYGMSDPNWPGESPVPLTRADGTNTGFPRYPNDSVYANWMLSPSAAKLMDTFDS
Sequence of Cytochrome P450 2D6 (P10635 whole entry): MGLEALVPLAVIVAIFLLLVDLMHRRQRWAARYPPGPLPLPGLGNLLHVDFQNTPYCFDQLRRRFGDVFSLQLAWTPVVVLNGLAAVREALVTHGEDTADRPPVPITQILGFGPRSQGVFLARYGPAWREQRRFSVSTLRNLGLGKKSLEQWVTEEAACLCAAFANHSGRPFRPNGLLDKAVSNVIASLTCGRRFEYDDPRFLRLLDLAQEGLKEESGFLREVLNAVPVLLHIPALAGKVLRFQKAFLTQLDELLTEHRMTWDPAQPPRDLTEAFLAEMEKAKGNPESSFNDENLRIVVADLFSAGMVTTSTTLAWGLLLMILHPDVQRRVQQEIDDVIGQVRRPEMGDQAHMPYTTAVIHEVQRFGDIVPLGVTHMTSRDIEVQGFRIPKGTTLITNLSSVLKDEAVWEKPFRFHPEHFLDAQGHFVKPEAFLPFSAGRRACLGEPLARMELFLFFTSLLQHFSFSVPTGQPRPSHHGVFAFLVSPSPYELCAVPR

In the case of `Cc1c(F)cc(C(=O)NC2CC2)cc1-c1ccn2c(C(C)(C)NS(C)(=O)=O)nnc2c1`, the IC50 [1] is reported as 1110 nM.

Compound `Cc1ccc(C(=O)NC2CC2)cc1-c1ccn2c(C3CCC3)nnc2c1` has an IC50 [1] of 670 nM.

`Cc1ccc(C(=O)NC2CC2)cc1-c1c(F)cn2c(C(C)(C)C)nnc2c1F` showed an IC50 [1] of 516 nM.

In the case of `Cc1c(F)cc(C(=O)NC2CC2)cc1-c1ccn2c(C(C)(C)C)nnc2c1`, the IC50 [1] is reported as 48 nM, the metabolised at 0.5 h, 5 µM [2] is reported as under 5% and the metabolised at 0.5 h, 5 µM [3] is reported as under 5%. For the same compound, the Papp B→A at 12.5 µM [4] was 23 ×10⁻⁶ cm/s, the IC50 [5] was 107 µM and the fraction unbound [6] was 0.21. The fraction unbound [7] was 0.16, the half-life [8] was 228 min and the AUC [9] was 2670 ng·h/mL. For the same compound, the clearance [10] was 6.5 mL/min/kg, the Vd [11] was 1.3 L/kg and the Cmax [12] was 2580 ng/mL. It also gave an AUC [13] of 17800 ng·h/mL, a bioavailability [14] of 66% and an AUC [15] of 2770 ng·h/mL. The clearance [16] was 6.2 mL/min/kg, the Vd [17] was 1.6 L/kg and the half-life [18] was 210 min. For the same compound, the Activity [19] was “Non-toxic”, the “inhibition (INH)” value [20] was “Not Active” and the “inhibition (INH)” value [21] was “Not Active”. The “inhibition (INH)” value [22] was “Not Active”, the “inhibition (INH)” value [23] was “Not Active” and the “inhibition (INH)” value [24] was “Not Active”. It also gave an inhibition [25] of 66%, an inhibition [26] of 66% and a Papp A→B at 12.5 µM [27] of 27 ×10⁻⁶ cm/s.

For `Cc1ccc(C(=O)NC2CC2)cc1-c1ccn2c(C3CCOCC3)nnc2c1`, the IC50 [1] was 667 nM.

Compound `Cc1c(F)cc(C(=O)NC2CC2)cc1-c1ccn2c(C(C)(C)N)nnc2c1` has an IC50 [1] of 177 nM.

Work on `Cc1c(F)cc(C(=O)NC2CC2)cc1-c1ccn2c(C(C)(C)O)nnc2c1` yielded an IC50 [1] of 105 nM.

`COC(C)(C)c1nnc2cc(-c3cc(C(=O)NC4CC4)cc(F)c3C)ccn12` showed an IC50 [1] of 278 nM.

Compound `Cc1c(F)cc(C(=O)NC2CC2)cc1-c1ccn2c(C(N)=O)nnc2c1` has an IC50 [1] of 1840 nM.

In the case of `Cc1c(F)cc(C(=O)NC2CC2)cc1-c1ccn2c(-c3ccncc3Cl)nnc2c1`, the IC50 [1] is reported as 84 nM.

`Cc1ccc(C(=O)NC2CC2)cc1-c1ccn2c(-c3ccncc3Cl)nnc2c1` showed an IC50 [1] of 305 nM.

For `Cc1ccc(C(=O)NC2CC2)cc1-c1ccn2c(C3(C)CC3)nnc2c1`, the IC50 [1] was 232 nM.

Compound `Cc1c(F)cc(C(=O)NC2CC2)cc1-c1c(F)cn2c(-c3ccncc3Cl)nnc2c1F` has an IC50 [1] of over 5000 nM.

Compound `Cc1c(F)cc(C(=O)NC2CC2)cc1-c1c(F)cn2c(C3CC3)nnc2c1F` has an IC50 [1] of 1470 nM.

For `COC(C)c1nnc2cc(-c3cc(C(=O)NC4CC4)cc(F)c3C)ccn12` (stereo not drawn), the IC50 [1] was 257 nM.

`COC(C)c1nnc2cc(-c3cc(C(=O)NC4CC4)ccc3C)ccn12` (stereo not drawn) showed an IC50 [1] of 1060 nM.

`Cc1c(F)cc(C(=O)NC2CC2)cc1-c1c(F)cn2c(C(C)(C)N(C)C)nnc2c1F` gave an IC50 [1] of 124 nM.
